For assay [1], the system named is A549. The assay can be described thus: Cytotoxicity against human A549 cells after 72 hrs by methylene blue assay. It counts as functional, cell-based. As to conditions: A549, 72 h. In a few lines: (§1)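 Cells exposed to compounds for 72 h, then fixed. Protein content quantified by methylene blue staining. IC50 is 50% inhibition of control growth. Means ± SD of three independent experiments.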

The test system of assay [2] is MCF7. The assay is described as follows: Cytotoxicity against human MCF7 cells after 72 hrs by methylene blue assay. It counts as functional, cell-based. As to conditions: MCF7, 72 h. An outline of the steps: as §1
Assay [3] deals with HT-1080. The assay can be described thus: Cytotoxicity against human HT1080 cells after 3 days by MTT assay. It counts as functional, cell-based. As to conditions: HT-1080, 72 h. An outline of the steps: (§2)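 Cells (3 × 10^3 BAE or 2 × 10^3 HT1080) in their growth media with serial compound dilutions, 3 days, 37 °C, 5% CO2. MTT added for 4 h, formazan dissolved in 0.04 N HCl–2-propanol, read at 550 nm. Triplicate determinations. IC50 is the concentration giving 50% cell survival. Means ± SD of three independent experiments.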

Assay [4] in a line: Cytotoxicity against mouse betaD10 cells after 96 hrs by MTS assay. It counts as functional, cell-based. An outline of the steps:
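βD10 lung tumor cells from c-myc/c-raf double transgenic mice seeded at 10^3 cells/well and left to attach 24 h. Compounds added in medium at various concentrations for 24 or 96 h. MTS/PES reagent then 1 h at 37 °C, absorbance at 490 nm. Quintuplicates, expressed as % of control.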

Assay [5] can be described thus: Cytotoxicity against BAEC. As to conditions: Bos taurus. In a few lines:
as §2

A short description of assay [6]: Antiangiogenic activity in BAEC assessed as inhibition of tube formation after 7 hrs by cell differentiation assay. The assay is classed as functional. As to conditions: Bos taurus. An outline of the steps:
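BAE cells (5 × 10^4) in DMEM plated on polymerized Matrigel (about 10.5 mg/mL), compounds added at different amounts, 37 °C, 5% CO2, 7 h. Cord/tube formation photographed at 200×. Each concentration tested in duplicate, scored by two observers.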

Assay [7] is described as follows: Antiangiogenic activity in BAEC assessed as inhibition cell migration after 24 hrs by […] migration assay. The assay is classed as functional. The following applies: Bos taurus. An outline of the steps:
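BAE monolayers grown to confluence, wounded with pipette tips to give one acellular 1 mm-wide lane per well, washed, then given complete medium with or without test compounds. Same wounded areas photographed at 0, 7 and 24 h under microscope.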

In assay [8] the target is T1, Tubulin (Sus scrofa) (UniProt P02554+P02550). The assay is described as follows: Induction of pig brain tubulin polymerization at 5 uM.
T1 sequence (P02550 whole entry, looked up): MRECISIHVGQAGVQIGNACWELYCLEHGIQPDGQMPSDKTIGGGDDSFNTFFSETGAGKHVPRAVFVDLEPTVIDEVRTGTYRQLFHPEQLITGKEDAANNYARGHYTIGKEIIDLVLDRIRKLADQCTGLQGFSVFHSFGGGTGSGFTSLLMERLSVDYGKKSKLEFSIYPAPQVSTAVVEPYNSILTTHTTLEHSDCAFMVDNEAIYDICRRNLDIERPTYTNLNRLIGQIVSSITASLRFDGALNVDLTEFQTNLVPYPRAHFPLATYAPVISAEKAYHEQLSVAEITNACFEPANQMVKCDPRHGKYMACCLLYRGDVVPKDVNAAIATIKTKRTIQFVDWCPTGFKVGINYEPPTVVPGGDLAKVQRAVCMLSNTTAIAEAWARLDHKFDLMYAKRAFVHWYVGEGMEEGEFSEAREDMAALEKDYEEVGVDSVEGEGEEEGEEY
T1 sequence (P02554 whole entry, looked up): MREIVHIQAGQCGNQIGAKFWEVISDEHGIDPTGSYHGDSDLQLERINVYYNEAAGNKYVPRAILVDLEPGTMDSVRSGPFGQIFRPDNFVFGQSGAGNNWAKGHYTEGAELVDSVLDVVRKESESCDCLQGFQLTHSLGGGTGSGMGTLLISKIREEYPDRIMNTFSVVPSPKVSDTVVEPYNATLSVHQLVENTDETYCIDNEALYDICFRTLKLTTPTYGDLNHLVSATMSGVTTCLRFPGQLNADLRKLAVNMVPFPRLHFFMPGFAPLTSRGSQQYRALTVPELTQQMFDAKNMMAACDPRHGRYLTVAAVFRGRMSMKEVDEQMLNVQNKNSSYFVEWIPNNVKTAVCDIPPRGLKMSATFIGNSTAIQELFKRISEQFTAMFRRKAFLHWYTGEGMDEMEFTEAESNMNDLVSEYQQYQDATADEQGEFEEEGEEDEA
In assay [9] the target is T1, Tubulin (Sus scrofa). The assay can be described thus: Induction of pig brain tubulin polymerization at 10 uM.

Structures are written as SMILES. ≈ marks a conversion by molar mass, not a printed value.

We go through 7 compounds from ChEMBL document CHEMBL1152648, “Synthesis and biological evaluation of epothilone A dimeric compounds” (Bioorg Med Chem, 2009).

In the case of `C/C(=C\c1csc(C)n1)[C@@H]1C[C@@H]2O[C@@H]2CCC[C@H](C)[C@H](OC(=O)CCCCC(=O)O[C@H]2[C@@H](C)CCC[C@H]3O[C@H]3C[C@@H](/C(C)=C/c3csc(C)n3)OC(=O)C[C@H](O)C(C)(C)C(=O)[C@@H]2C)[C@@H](C)C(=O)C(C)(C)[C@@H](O)CC(=O)O1`, the IC50 in assay [1] is 405 nM; in assay [2], 412 nM; in [3] it was 69 nM; in [4], 70500 nM; in assay [5], 40 nM. In addition, the MIC in [6] and in assay [7] was 0.1 µM (≈ 0.11 µg/mL) each time. Besides, the figures for the % tubulin polymerization in assay [8] and in [9] were 0.2% and 0.7%, respectively.
For `C/C(=C\c1csc(C)n1)[C@@H]1C[C@@H]2O[C@@H]2CCC[C@H](C)[C@H](OC(=O)CCCCCCC(=O)O[C@H]2[C@@H](C)CCC[C@H]3O[C@H]3C[C@@H](/C(C)=C/c3csc(C)n3)OC(=O)C[C@H](O)C(C)(C)C(=O)[C@@H]2C)[C@@H](C)C(=O)C(C)(C)[C@@H](O)CC(=O)O1`, the IC50 in assay [1] stood at 316 nM; in assay [2], 321 nM; in [3], 17 nM; in assay [4], 2500 nM; in assay [5], 20 nM. For the same compound, the MIC in assay [6] and in assay [7] was 0.1 µM (≈ 0.113 µg/mL) each time. In addition, the % tubulin polymerization amounted to 0.7% in [8] and 0.3% in assay [9].
As for `C/C(=C\c1csc(C)n1)[C@@H]1C[C@@H]2O[C@@H]2CCC[C@H](C)[C@H](OC(=O)CCSSCCC(=O)O[C@H]2[C@@H](C)CCC[C@H]3O[C@H]3C[C@@H](/C(C)=C/c3csc(C)n3)OC(=O)C[C@H](O)C(C)(C)C(=O)[C@@H]2C)[C@@H](C)C(=O)C(C)(C)[C@@H](O)CC(=O)O1`, the IC50 in [1] is 367 nM; in assay [2], 379 nM; in assay [3], 43 nM; in assay [4], 3.3 nM; in assay [5] it was 111 nM. The MIC in assay [6] was 0.05 µM (≈ 0.0581 µg/mL); in assay [7], 0.1 µM (≈ 0.116 µg/mL). Besides, the results for the % tubulin polymerization in [8] and in [9] were 0% and 0.2%, respectively.
Turning to `C/C(=C\c1csc(C)n1)[C@@H]1C[C@@H]2O[C@@H]2CCC[C@H](C)[C@H](OC(=O)CSSCC(=O)O[C@H]2[C@@H](C)CCC[C@H]3O[C@H]3C[C@@H](/C(C)=C/c3csc(C)n3)OC(=O)C[C@H](O)C(C)(C)C(=O)[C@@H]2C)[C@@H](C)C(=O)C(C)(C)[C@@H](O)CC(=O)O1`, the IC50 was determined as 319 nM in [1]; 357 nM in assay [2]; 290 nM in assay [3]; 1000 nM in assay [4]; 29 nM in assay [5]. In addition, the MIC in assay [6] worked out at 0.1 µM (≈ 0.113 µg/mL); in [7], 0.05 µM (≈ 0.0567 µg/mL). Besides, the % tubulin polymerization was determined as 0.3% in assay [8] and 1% in [9].
With `C/C(=C\c1csc(C)n1)[C@@H]1C[C@@H]2O[C@@H]2CCC[C@H](C)[C@H](O)[C@@H](C)C(=O)C(C)(C)[C@@H](O)CC(=O)O1` [EPOTHILONE A], the IC50 in assay [1] was 2.6 nM; in assay [2] it was 2.5 nM; in assay [3], 1.3 nM; in [4], 70 nM; in assay [5] it was 0.7 nM. Besides, the MIC in [6] and in assay [7] was 0.005 µM (≈ 0.00247 µg/mL) each time. The results for the % tubulin polymerization in assay [8] and in assay [9] were 92.2% and 99.8%, respectively.
For the compound `C/C(=C\c1csc(C)n1)[C@@H]1C[C@@H]2O[C@@H]2CCC[C@H](C)[C@H](OC(=O)CCCSSCCCC(=O)O[C@H]2[C@@H](C)CCC[C@H]3O[C@H]3C[C@@H](/C(C)=C/c3csc(C)n3)OC(=O)C[C@H](O)C(C)(C)C(=O)[C@@H]2C)[C@@H](C)C(=O)C(C)(C)[C@@H](O)CC(=O)O1`, the IC50 in assay [1] turned out to be 383 nM; in assay [2] it was 432 nM; in assay [3] it was 71 nM; in assay [4], 2000 nM; in assay [5], 133 nM. The MIC in assay [6] and in [7] was 0.1 µM (≈ 0.119 µg/mL) each time. Moreover, the results for the % tubulin polymerization in assay [8] and in [9] were 0.5% and 0.2%, respectively.
Consider `C/C(=C\c1csc(C)n1)[C@@H]1C[C@@H]2O[C@@H]2CCC[C@H](C)[C@H](OC(=O)CCCCCCCCC(=O)O[C@H]2[C@@H](C)CCC[C@H]3O[C@H]3C[C@@H](/C(C)=C/c3csc(C)n3)OC(=O)C[C@H](O)C(C)(C)C(=O)[C@@H]2C)[C@@H](C)C(=O)C(C)(C)[C@@H](O)CC(=O)O1`, for which the IC50 in assay [1] was 956 nM; in assay [2] it was 1030 nM; in assay [3], 13 nM; in assay [4], 5020 nM; in assay [5], 39 nM. Moreover, the MIC in assay [6] was determined as 0.05 µM (≈ 0.0577 µg/mL); in assay [7], 0.1 µM (≈ 0.115 µg/mL). The results for the % tubulin polymerization in [8] and in [9] were 0.1% and 0.6%, respectively.
